Screening results (PubChem)
Only a selection was taken, and hits are over-represented in it overall.
HCT116 bCat-KO – beta-catenin-lacking colon tumor cell growth suppression; viability, % at 10 µM; actives 1.5% (n = 140,000); AID 818; HCT116 beta-catenin knockout viability, CellTiter-Glo, 60 h; stronger effect = lower value;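 active means viability at or under a set limit, the compound median less 4 SD, cut at about 6% in these data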;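 further: 0% = Hyamine 1622 control at 20 µM and 100% = untreated cell control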
PTEN del growth – suppresses growth of cells with PTEN deletion | AID 827 | actives 1.2% (n = 140,000) | viability, % at 10 µM | HCT116 PTEN-null viability, CellTiter-Glo, 60 h; stronger effect = lower value;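 active means viability at or below a set limit, 4 SD under the median of all tested compounds, cut at about 3.7% in these data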;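 further: PTEN knockout HCT116 line with beta catenin targeted HCT116 as companion control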
H69AR inhibit – blocks growth of human H69AR lung tumor cells; viability, % at 10 µM; AID 598; H69AR lung tumor viability, ATP luminescence, 72 h; stronger effect = lower value; actives 6% (n = 85,000);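 active means viability at or below 40%; inactive means viability above 40%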;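 further: multidrug resistant small cell line overexpressing MRP-1 efflux transporter; 100% = mean luminescence of untreated control wells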
HUVEC inhibit – human endothelial cell proliferation inhibition; HUVEC proliferation, CellTiter-Glo luminescence, 72 h; stronger effect = lower value; viability, % at 10 µM (by protocol); actives 1.1% (n = 86,000);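 active means viability at or below 30%; inactive means viability above 30%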;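 further: 100% = median luminescence of DMSO-only cell control wells on each plate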
Fibroblast inh – blocks proliferation of human lung fibroblasts; viability, % at 10 µM; actives 1.1% (n = 85,000); LL 47 human lung fibroblast viability, ATP luminescence; stronger effect = lower value; AID 719;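 active means viability at or below 50% in the single dose screen; inactive means viability above 50%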;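 further: compound exposure lasted 72 h before the ATP readout; 100% = median luminescence of untreated cell-only wells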
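Material: human lung fibroblast line LL 47, low passage; Evaluation: viability percentage against median untreated-cell control; Buffer or medium: 15% FBS in IMEM; Incubation: 72 h compound exposure at 37 °C after overnight plating; Dosing: 0.1% DMSO in all compound wells; Measured by: CellTiter-Glo luminescence.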
* = called active by the depositor; · = not tested or not shown.

SMILES	HCT116 bCat-KO	PTEN del growth	H69AR inhibit	HUVEC inhibit	Fibroblast inh
COc1ccc(-n2c(SCCC#N)nnc2-c2cc(Cl)ccc2OC)cc1Cl	17.8	12.2	24.5*	50.5	62.0
O=C(Oc1c(Cl)cc(Cl)c2cccnc12)c1cccc([N+](=O)[O-])c1	4.4*	10.1	·	·	·
COc1ccccc1N1CCN(C(=O)COc2ccc(Cl)cc2Br)CC1	81.7	68.8	16.6*	67.9	97.3
COc1ccc(Cl)cc1S(=O)(=O)n1cnc2ccccc21	91.9	97.4	17.4*	58.1	80.0
CC(C)(C)NS(=O)(=O)c1ccc2nc(NC(=O)Cc3cccs3)sc2c1	65.5	55.4	27.6*	47.9	65.4
CCc1ccc(NC(=O)CSc2nc3ccccc3c(=O)n2CCCC(=O)N2CCCC2)cc1	52.1	54.9	29.6*	54.8	74.5
Cc1ccc(C(=O)NC(C)c2ccccc2)o1 (stereo not drawn)	92.7	91.1	105.4	84.3	91.5
CC(C)(C)c1ccc(Cn2nnc3c(=O)[nH]c(C4CCN(C(=O)Cc5cccs5)CC4)nc32)cc1	16.2	16.8	50.7	41.2	88.9
O=C(O)CCCCCNc1ccc2nsnc2c1[N+](=O)[O-]	88.3	99.9	·	·	·
CN(C)C(=O)c1ccc(NC(=O)c2cccnc2)cc1	99.6	107.6	39.1*	103.5	93.0
Cc1cc(=O)n2nc(N3CCCC3C(=O)NCCCN3CCCCC3)sc2n1 (stereo not drawn)	87.1	96.3	101.8	103.5	104.8
CCn1cc(C(=O)NCc2ccc3c(c2)OCO3)c(=O)c2cc(F)c(N3CCN(C(=O)c4ccco4)CC3)cc21	12.2	8.2	0.1*	16.1*	86.0
C/C(=N/NC(=O)Cc1ccccc1)c1ccc(C)s1	103.2	109.9	·	·	·
O=C(N/N=C/c1cccc(OC(=O)N2CCOCC2)c1)c1cccs1	91.1	86.4	·	·	·
COc1cccc(C(=O)Nc2cccc(NC(C)=O)c2)c1	78.0	74.7	32.6*	94.1	·
CCC(C)(C)NC(=O)c1cc([N+](=O)[O-])ccc1N1CCOCC1	95.9	89.5	·	·	·
CCOC(=O)c1cc(C#N)c(Oc2ccccc2OC)nc1-c1ccccc1	79.0	66.3	·	·	·
Cc1ccc(C(=O)CSc2nn3c(=O)c(C(C)(C)C)nnc3s2)cc1	89.8	85.8	53.2	70.6	99.1
COc1ccc(-n2ncc3c(N4CCN(c5cc(C)ccc5C)CC4)ncnc32)cc1	62.1	67.3	64.2	67.2	89.0
C#CCn1c(=NC(=O)c2ccc(S(=O)(=O)N3CCc4ccccc4C3)cc2)sc2cc(S(N)(=O)=O)ccc21	1.4*	1.5*	·	·	·
COc1ccc2cc(C(c3nnnn3Cc3ccccc3)N3CCCCCC3)c(=O)[nH]c2c1 (stereo not drawn)	·	·	67.4	85.5	100.4
COc1ccc(-c2noc(C)c2-c2ccc3ccccc3n2)c(O)c1	67.3	71.3	25.9*	71.0	77.6
CCOc1ccc2ccccc2c1/C=N/NC(=O)CNC(=O)C(c1ccccc1)c1ccccc1	77.9	73.9	·	·	·
CCOC(=O)CSc1ccc(-c2nc3cc(C)c(C)cc3[nH]2)cn1	99.3	90.7	83.9	116.6	77.1
Cc1ccc(NC(=O)Nc2nnc(CSCCOc3ccc(Cl)cc3)s2)cc1	81.0	97.6	·	·	·
SMILES	HCT116 bCat-KO	PTEN del growth	H69AR inhibit	HUVEC inhibit	Fibroblast inh
Cn1cccc1C(C(=O)NC1CCCCC1)N(C(=O)Cc1cccs1)c1ccc2c(c1)OCO2 (stereo not drawn)	100.0	101.4	28.3*	85.4	80.5
COc1ccc(/C=N/n2c(SC)nnc2-c2ccccc2)c(OC)c1OC	27.6	31.4	30.2*	43.4	60.4
CCN(CC(=O)NC(c1ccccc1)c1ccccc1)Cc1nc2ccccc2c(=O)[nH]1	80.5	83.7	53.4	87.6	99.0
COc1ccc(NC(=O)Cn2c(=O)n(CC(=O)NCc3ccco3)c(=O)c3ccccc32)cc1	93.1	100.4	·	·	·
Cc1cccnc1Nc1nc(-c2ccc(O)c(O)c2)cs1	34.1	16.1	27.6*	57.7	83.8
Cc1cn([C@H]2C[C@H](N=[N+]=[N-])[C@@H](CO)O2)c(=O)[nH]c1=O	83.0	87.0	91.4	109.9	99.6
C/C(Cl)=C/Cn1c(=O)c2c(nc(Br)n2Cc2ccccc2)n(C)c1=O	79.1	78.2	70.7	99.1	98.9
CN(C)c1ccc(-c2nn3c(C4CCCCC4)nnc3s2)cc1	89.1	63.3	86.2	89.4	97.3
COC(=O)c1c(NC(=O)CC2Nc3ccccc3NC2=O)sc(C)c1C (stereo not drawn)	1.6*	1.9*	·	·	·
OCCN(CCO)Cc1csc2ccccc12	81.1	90.7	·	·	·
CCOc1ccccc1N/C(=N/c1nc(C)cc(C)n1)NC(=O)Nc1ccc(Cl)c(Cl)c1	81.9	72.6	·	·	·
O=C(CSc1cn(CCNC(=O)c2ccc3ccccc3c2)c2ccccc12)NCc1ccco1	61.9	58.8	9.6*	61.9	98.3
O=C(NCCC1=CCCCC1)C1CCN(C(=O)c2ccc(Br)cc2)CC1	72.7	69.3	·	·	·
COc1ccc(C2NCCc3c2[nH]c2ccccc32)cc1CSc1nc2ccccc2s1 (stereo not drawn)	1.4*	1.3*	·	·	·
Cc1ccc2nc(NCc3ccccc3)[nH]c2c1	18.6	21.4	22.3*	42.6	52.9
Cc1[nH]n(-c2cccc3ccccc23)c(=O)c1/C=N/NC(=O)c1cccc([N+](=O)[O-])c1	4.5*	3.6*	·	·	·
Cc1cc2cc(CN(Cc3ccc4c(c3)OCO4)C(=O)c3ccco3)c(=O)[nH]c2cc1C	42.2	30.1	33.4*	73.8	96.0
Cc1cc(C(=O)N/N=C/c2ccc(Cl)c([N+](=O)[O-])c2)c(C)n1-c1ccc(F)cc1	3.1*	2.5*	·	·	·
CCOC(=O)Cc1csc(Nc2ccc(Cl)cc2)n1	87.9	85.6	·	·	·
CCc1cc2ccccc2nc1SCC(=O)Nc1cc(OC)c(OC)cc1C(=O)O	102.2	102.2	·	·	·
CCOc1ccc(-c2nc(N)ncc2-c2ccccc2)c(O)c1	87.4	81.8	28.0*	114.2	92.6
CCc1ccc(NC(=O)C(CC)Sc2nc3cc4c(cc3c(=O)n2Cc2ccco2)OCO4)cc1 (stereo not drawn)	1.8*	15.3	9.8*	35.4	28.2*
Cc1ccc(SCc2ccc(C(=O)NCc3ccncc3)cc2)cc1	73.9	77.5	·	·	·
CC1(C)CC(=O)CC(C2(O)C(=O)N(Cc3ccccc3)c3ccccc32)O1 (stereo not drawn)	11.1	9.9	28.5*	94.5	102.6
Cc1ccc(C)c(S(=O)(=O)Nc2ccc3scnc3c2)c1	29.9	30.8	16.6*	62.9	·
CN(C)CCCN(C(=O)c1ccc2c(c1)CCCC2)c1nc2c(F)cccc2s1	29.3	15.8	·	·	·
C=CCn1c(=O)[nH]c2cc(C(=O)N3CCN(c4cc(C)ccc4C)CC3)ccc2c1=O	62.5	65.2	25.4*	58.3	89.0
C(=N\Nc1nc2ccccc2[nH]1)/c1c[nH]c2ccccc12	9.1	14.4	·	·	·
Cc1ccc(CNC(=O)C(Cc2ccccc2)NS(=O)(=O)c2cccs2)cc1 (stereo not drawn)	87.2	87.2	80.0	106.7	97.0
